This sample holds only a part of the variants without activity.
B1: tRNA (parent)
chain: GUUCCGUUGGCGUAAUGGUAACGCGUCUCCCUCCUAAGGAGAAGACUGCGGGUUCGAGUCCCGUACGGAACG

Variants of: B1
Assay: yeast fitness relative to wild type (ratio to wild type); higher = fitter; tRNA-Arg(CCU), competitive growth, 37 C, YPD
In short: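 Changes in genotype frequencies gave Darwinian fitness relative to wild type. Frequencies were read by 100-nucleotide paired-end sequencing of gene amplicons before and after pooled Saccharomyces cerevisiae strains, carrying tRNA-Arg(CCU) gene variants at the native locus, were competed in YPD at 37°C for 24 hours in six replicates. A genotype was kept only with ≥ 100 starting reads, and estimates < 0.5 were set to 0.5.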

Going from GUUCCGUUGGCGUAAUGGUAACGCGUCUCCCUCUUAAGGAGAGGACUGCGGGUCCGAGUCCCGUACGGAACG [C34U A43G U54C] to GUUCCGUUGGCGUAAUGGUAACGCGUCUCCCUCUUAAGGAGAAGACUGAGGGUUCGAGUCCCGUACGGAACG [C34U C49A], the yeast fitness rises from at most 0.5 to 0.585.

Compared with GUUCCGUUGGCGUAAUGGUAACGCGUCUCCCUCUUAAGGAGAAGACUCCGGGUUCGAGUCCCGUACGGAACG [C34U G48C], GUUCCGUUGGCGUAAUGGUAACGCGUCUCCCUCUUAAGGAGAACGCGGCGGGUUCGAGUCCCGUACGGAACG [C34U G44C A45G U47G] is lower in yeast fitness: 0.674 for the first, at most 0.5 for the second.

GUUCCGUUGGCGUAAUGGUAACGCGUCUCCCUCUUAAGGAGAAGACUGCGGGUUCGAGUCCCGUCCCGAACG [C34U A65C G67C] and GUUCCGUUGGCGUAAUGGUAACGCGUCUCCCUCUUAAGAAGAAGACCGCGGGUUCAAGUCCCGUACGGAACG [C34U G39A U47C G56A] cannot be ordered by yeast fitness: at most 0.5 for the first, at most 0.5 for the second.

Going from GUUCCGUUGGCGUAAUGGUAACGCGUCUCCCUCUUAAGGAGAAGACUGCGGGUUCGAGUCCCGUCCGGAACG [C34U A65C] to GUUCCGUUGGCGUAAUGGUAACGCGUCUCCCUCUUAAGGAAAAGACUGGGGGUUCGAGUCCCGUACGGAACG [C34U G41A C49G], the yeast fitness falls from 0.884 to 0.535.

Going from GUUCCGUUGGCGUAAUGGUAACGCGUCUCCCUCUUAAGGUGAAGACUGCGGGUUCGAGUCCCGUACGGAACG [C34U A40U] to GUUCCGUUGGCGUAAUGGUAACGCGUCUCCCUCUUAAGGGGAAGACUGCGGGUUCGAGUCCCGUACGGAACG [C34U A40G], the yeast fitness rises from 0.632 to 0.729.

First: GUUCCGUUGGCGUAAUGGUAACGCGUCUCCCUCUUAAGGAGAAGCCUGCGGGUUCGAGUCCCGUACUGCCCG [C34U A45C G67U A69C A70C]
Second: GUUCCGUUGGCGUAAUGGUAACGCGUCUCCCUCUUAAGGAGAAGACUGCGGGUUCGAGUCGCGUAUGGAACG [C34U C61G C66U]
The yeast fitness of the first is lower: at most 0.5 for the first, 0.595 for the second.

Going from GUUCCGUUGGCGUAAUGGUAACGCGUCUCCCUCUUAAGGAGAAGAGUGCGGGUUCGAGUCCCGUACGGAACG [C34U C46G] to GUUCCGUUGGCGUAAUGGUAACGCGUCUCCCUCUUAAGGAGAAGAAUGCGGGUUCGAGUCCCGUACGGAACG [C34U C46A], the yeast fitness rises from 0.705 to 0.714.

GUUCCGUUGGCGUAAUGGUAACGCGUCUCCCUCUUAAGGAGAAGACUGCGGGUUGGAGUCCCAUACGGAACG [C34U C55G G63A] and GUUCCGUUGGCGUAAUGGUAACGCGUCUCCCUCUUAAGGAGAAGACUGUGGGUUUGAGUCCCGUACGGAACG [C34U C49U C55U] cannot be ordered by yeast fitness: at most 0.5 for the first, at most 0.5 for the second.

GUUCCGUUGGCGUAAUGGUAACGCGUCUCCCUCUUAAGGAGAAGACUGCGGGUUCGAGUCCCGUAUGGUACG [C34U C66U A69U] and GUUCCGUUGGCGUAAUGGUAACGCGUCUCCCUCUUAAGGAGAAGACUGCGGAUACGAGUCCCGUAUGGCACG [C34U G52A U54A C66U A69C] cannot be ordered by yeast fitness: at most 0.5 for the first, at most 0.5 for the second.

Going from GUUCCGUUGGCGUAAUGGUAACGCGUCUCCCUCUUAAGGAGAAGACUGCGGGUUCGAGUGCCGUACGGAACG [C34U C60G] to GUUCCGUUGGCGUAAUGGUAACGCGUCUCCCUCUUAAGGAGAAGCCUGCGGGUUCGAGUCCCGUACGGAACG [C34U A45C], the yeast fitness falls from 0.716 to 0.6.

GUUCCGUUGGCGUAAUGGUAACGCGUCUCCCUCUUAAGGAGAAGACUGUGGGCUCGAGUCCCGUACGGAACG [C34U C49U U53C] and GUUCCGUUGGCGUAAUGGUAACGCGUCUCCCUCUUAAGGAGAAGACUGCGGGUUCGAGUCCAGUAUGGAACG [C34U C62A C66U] cannot be ordered by yeast fitness: at most 0.5 for the first, at most 0.5 for the second.

GUUCCGUUGGCGUAAUGGUAACGCGUCUCCCUCUUAAGGAGAAGACUGAGGGUUCGAGUCCCGUACGGCACG [C34U C49A A69C] and GUUCCGUUGGCGUAAUGGUAACGCGUCUCCCUCUUAAGGAGAAAACUGAGGGUUCCAGUCCAGUCCGGAACG [C34U G44A C49A G56C C62A A65C] cannot be ordered by yeast fitness: at most 0.5 for the first, at most 0.5 for the second.

GUUCCGUUGGCGUAAUGGUAACGCGUCUCCCUCUUAAGCAGAAGACUGGGGGUUCGAGUCCCGUACGGAACG [C34U G39C C49G] and GUUCCGUUGGCGUAAUGGUAACGCGUCUCCCUCUUAAGGAGAAGACUGCGGGUUCAAGUCCCGUACAGAACG [C34U G56A G67A] cannot be ordered by yeast fitness: at most 0.5 for the first, at most 0.5 for the second.

GUUCCGUUGGCGUAAUGGUAACGCGUCUCCCUCUUAAGGAGAAGACUGUGGGUUCGAGUCACGUACGGAACG [C34U C49U C61A] and GUUCCGUUGGCGUAAUGGUAACGCGUCUCCCUCUUAAGGAGAAGACUGAGGGUUCGAGUCCCGUACAGAACG [C34U C49A G67A] cannot be ordered by yeast fitness: at most 0.5 for the first, at most 0.5 for the second.

Going from GUUCCGUUGGCGUAAUGGUAACGCGUCUCCCUCUUAAGGAGAAGACUGCGGGUUCGAGUCCCGUAUGGAACG [C34U C66U] to GUUCCGUUGGCGUAAUGGUAACGCGUCUCCCUCUUAAGGAGAAGACUGCGGAUUCGAGUCCCGUACGGAACG [C34U G52A], the yeast fitness rises from 0.555 to 0.618.

First: GUUCCGUUGGCGUAAUGGUAACGCGUCUCCCUCUUAAGGAGAAGACUGCGGGUUCGGGUACCGUACGGAACG [C34U A57G C60A]
Second: GUUCCGUUGGCGUAAUGGUAACGCGUCUCCCUCUUAAGGAGAAGAAUGCGGGUUCGAGUCCUGUACGGAACG [C34U C46A C62U]
The yeast fitness of the first is lower: at most 0.5 for the first, 0.682 for the second.

Going from GUUCCGUUGGCGUAAUGGUAACGCGUCUCCCUCUUAAGGAGAUGUCUGCGGGUUCGAGUCCCGUACGGAACG [C34U A43U A45U] to GUUCCGUUGGCGUAAUGGUAACGCGUCUCCCUCUUAAGGAGCAGACUGCGGGUUCGAGUCCCGUACGGCACG [C34U A42C A69C], the yeast fitness falls from 0.534 to at most 0.5.

First: GUUCCGUUGGCGUAAUGGUAACGCGUCUCCCUCUUAAGGAGAAGACUGCGGGUUCGCGUCCCGUACGGAACG [C34U A57C]
Second: GUUCCGUUGGCGUAAUGGUAACGCGUCUCCCUCUUAAAGAGAACACUGCGGGUUCGAGUCCCGUACGGAACG [C34U G38A G44C]
The yeast fitness of the first is higher: 0.553 for the first, at most 0.5 for the second.

First: GUUCCGUUGGCGUAAUGGUAACGCGUCUCCCUCUUAAGGAGAAGACUGAGGAUUCGAGUCCCGUACGGAACG [C34U C49A G52A]
Second: GUUCCGUUGGCGUAAUGGUAACGCGUCUCCCUCUUAAGGAGAACACUGCGGGCUCGAGUCCCGUACGGAACG [C34U G44C U53C]
The yeast fitness of the first is higher: 0.59 for the first, at most 0.5 for the second.

Reference: the RNAGym collection of RNA variant scans (doi:10.1126/science.aae0568)
